A selection: hits, their analogues and other compounds. The true share with any hit is near 2.5%.
PG9 Ab binder – binds the HIV-1 gp120 antibody PG9; hit rate 0.43% among 360,000; inhibition, % at 6.7 µM; TR-FRET gp120-PG9 antibody binding; AID 624416; in the data active = inhibition above about 8.5%
Rev-erbA mod – modulates human Rev-erb alpha binding to DNA. P20393. Rev-erbα–FITC-DNA binding, fluorescence polarization, 90 min. activity, % at 10 µM. hit rate 0.79% among 370,000;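 active = activity above about 14%, limit read from the data; passing the limit was not always enough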
MC4R barr agon – human MC4R agonism via beta-arrestin; U2OS MC4R beta-arrestin complementation, luminescence; percent of melanotan II response, DMSO zero; activation, % at 8.9 µM; hit rate 0.98% among 360,000; AID 540308;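 active = activation above a per-plate cutoff, the mean activation of sample wells on that plate plus 3 SD, cut at about 8% in these data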
NTR1 agonist – activates human neurotensin receptor 1; P30989; NTR1-U2OS beta-arrestin-GFP spot imaging, agonist mode; activation, % at 20 µM; hit rate 0.17% among 330,000; AID 493036;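 active = activation at or above 40% of the spot to cytoplasm intensity ratio, with at least 20 cells analyzed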
Target sequence (P30989 whole entry, looked up): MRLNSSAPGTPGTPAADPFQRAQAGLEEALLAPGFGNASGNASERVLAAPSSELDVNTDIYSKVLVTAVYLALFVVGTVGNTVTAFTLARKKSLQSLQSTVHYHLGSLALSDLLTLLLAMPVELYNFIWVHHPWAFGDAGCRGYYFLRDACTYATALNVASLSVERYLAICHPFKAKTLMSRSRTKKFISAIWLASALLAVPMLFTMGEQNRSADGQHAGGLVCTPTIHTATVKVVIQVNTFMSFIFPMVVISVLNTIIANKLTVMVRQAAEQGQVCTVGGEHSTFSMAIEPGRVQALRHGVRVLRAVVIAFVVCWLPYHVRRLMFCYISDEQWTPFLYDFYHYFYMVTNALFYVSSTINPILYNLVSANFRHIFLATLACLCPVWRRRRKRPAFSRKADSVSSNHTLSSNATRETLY
MC4R antag cAMP – antagonists of human melanocortin 4 receptor (MC4R). P32245. MC4R-expressing cells, MTII-stimulated cAMP, LANCE TR-FRET. inhibition, % at 6.5 µM. hit rate 0.48% among 360,000;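 active = inhibition above its plate's cutoff, the mean of tested wells on that plate plus 3 SD, cut at about 29% in these data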
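System: U2OS-MC4R stable cell line; Technique: Eu-cAMP/anti-cAMP TR-FRET, emission 671 nm; Repeats: single well per compound; Also added: Melanotan II; Dosing: one concentration, 6.5 µM nominal; Schedule: 30-min compound, 1-h challenge, 1-h detection, room temperature.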
Numbers stand for hits; – = inactive; · = not tested or not shown.

SMILES | PG9 Ab binder | Rev-erbA mod | MC4R barr agon | NTR1 agonist | MC4R antag cAMP
CCCCN(C)c1c2c(nc3ncnn13)CCCC2 | · | – | · | · | ·
N#CCC(=O)N/N=C/c1cn(Cc2ccc(Cl)cc2Cl)c2ccccc12 | – | – | 17 | – | –
Cc1ccccc1N=Nc1c(N)[nH]n(-c2ccccc2)c1=O | · | – | · | · | ·
CN(C)CCNC(=O)c1cc2c(s1)-c1ccc(Cl)cc1SC2 | – | – | 11.5 | – | –
Cc1ccc2nc(-c3ccc(NC(=O)Cc4cccs4)cc3)[nH]c2c1 | – | – | 9.4 | – | –
Cc1cccc(OCc2nnc(SCC(=O)N3CCCC3)o2)c1 | – | – | – | – | –
CS(=O)(=O)c1ccc(C(=O)OCc2nnc(-c3ccc(Cl)cc3)o2)cc1[N+](=O)[O-] | · | · | – | 41.4 | –
CCC(C#Cc1ccccc1)NCc1ccc(OC)cc1OC (stereo unspecified) | · | – | · | · | ·
O=C(Nc1cc(Cl)cc(Cl)c1)C(c1ccccc1)N1CCCCC1 (stereo unspecified) | – | – | – | – | –
CCOC(=O)[C@@]12CCC3=C1N(CCC3)C(=O)[C@H](CC(=O)N1CCCCC1)C2 | · | – | · | · | ·
COC(=O)[C@@H]1Cc2c([nH]c3ccccc23)C(C)(C)N1C(=O)CCl | – | – | 13.1 | – | –
CCOC(=O)c1ccc(NC(=O)CCc2nc(-c3ccc(Cl)cc3)no2)cc1 | – | – | – | – | –
Cc1ccc(CNCc2cc3c(C(C)(C)C)nn(-c4ccccc4)c3[nH]c2=O)cc1 | – | – | 8.9 | – | –
COc1ccc2c(COC(=O)CCS(=O)(=O)c3ccccc3)cc(=O)oc2c1 | · | · | – | – | –
CCCOC(=O)c1ccc(Oc2cn[nH]c2-c2ccc(O)cc2O)cc1 | – | – | 9.5 | – | –
O=C(OC12CCCN(C1)/C(=C/c1cccc(Cl)c1)C2)c1cccc(F)c1 (stereo unspecified) | · | – | · | · | ·
Cc1ccc(C(=O)CCS(=O)(=O)c2ccc(Br)cc2)cc1 | – | – | – | – | –
FC(F)(F)c1ccc(N2CCN(Cc3ccc4c(c3)OCO4)CC2)nc1 | – | – | 9.2 | – | –
COc1ccc(CC(=O)NNC(=O)c2ccc(SCc3cc(F)ccc3F)c([N+](=O)[O-])c2)cc1 | – | – | 9.0 | – | –
O=c1c2ccccc2nc2c3ccccc3c(NCCN3CCOCC3)nn12 | – | – | · | – | ·
COC(=O)c1cc(S(=O)(=O)N2CCN(c3cccc(Cl)c3)CC2)c[nH]1 | · | · | 9.1 | – | –
O=C(CSc1ccc(-c2ccc3c(c2)OCO3)nn1)Nc1nccs1 | – | – | 9.5 | – | –
S=c1nc[nH]c2c1sc1nc(-c3ccccc3)c3c(c12)CCCC3 | – | – | – | – | –
Cc1cccc(OCc2nnc(SCC(=O)Nc3ccc(C)c(Cl)c3)o2)c1 | – | – | 27.4 | – | –
CN(N=Cc1ccccc1O)C(=O)c1ccccc1N | – | – | · | · | ·
SMILES | PG9 Ab binder | Rev-erbA mod | MC4R barr agon | NTR1 agonist | MC4R antag cAMP
O=C(c1ccoc1)N1CCN(c2cc(-c3ccncc3)nc3cc(-c4cccc(Cl)c4)nn23)CC1 | – | – | 8.8 | · | –
CCOc1ccc(OCC)c(NC(=O)CN(c2ccc(OC)cc2)S(=O)(=O)c2c(C)noc2C)c1 | – | – | – | – | –
CC[n+]1c(/C=C/N(C)c2ccccc2)n(-c2ccccc2)c2ccc(-c3nc4ccccc4s3)cc21 | · | · | 16.3 | – | –
O=C(C1=NN(c2ccccc2)C2C(=O)N(c3ccccc3Cl)C(=O)C12)c1ccccc1 (stereo unspecified) | – | – | 9.1 | · | –
Cc1cc(C)n(-c2ccc(C(=O)OCC(=O)NC(c3ccccc3)c3ccccc3)cc2)n1 | – | – | 9.3 | – | –
COC(=O)C(=N/Nc1ccccc1C(=O)OC)/C(C)=N/O | – | – | 8.8 | – | –
C/C(=N/OCc1ccc(Br)cc1)c1ccccn1 | – | – | 8.6 | – | –
CCOC(=O)c1ccc(NC(=O)CCc2nc(-c3ccc(C)cc3)no2)cc1 | – | – | 9.7 | – | –
O=C(N/N=C\c1cn[nH]c1-c1ccc(Cl)cc1)c1cccs1 | – | – | 8.8 | – | –
